The text below walks through data of the RNAGym collection of RNA variant scans (doi:10.1126/science.aae0568).

Variants at the floor of the assay were thinned out.

The labels stand for the following.
B1: tRNA (parent)
chain: GUUCCGUUGGCGUAAUGGUAACGCGUCUCCCUCCUAAGGAGAAGACUGCGGGUUCGAGUCCCGUACGGAACG

Variants of B1 are the subject of the series. Description: yeast fitness relative to wild type (ratio to wild type); higher = fitter; tRNA-Arg(CCU), competitive growth, 37 C, YPD. A digest of the protocol:
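Changes in genotype frequencies gave Darwinian fitness relative to wild type. Frequencies were read by 100-nucleotide paired-end sequencing of gene amplicons before and after pooled Saccharomyces cerevisiae strains, carrying tRNA-Arg(CCU) gene variants at the native locus, were competed in YPD at 37°C for 24 hours in six replicates. A genotype was kept only with ≥ 100 starting reads, and estimates < 0.5 were set to 0.5.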
Regarding GUUCCGUUGGGGUAAUGGUAAUGCGUCUCCCUCCUAAGGCGAAGAUUGCGGGUUCGAGUACCGUACGGAACG [C11G C22U A40C C46U C60A], the yeast fitness is not above 0.5. For GUUCCGUUGGGGUAAUGGUAACGCGUCUCCCUCCUAAGGAGAAGACUGCGGGUUCGGGUCUCGUACGGAACG [C11G A57G C61U], the yeast fitness was found to be 0.588. The value for GUUCCGUUGGGGUAAUGGUAACGCGUCUCCCUCCUAAGGAGUAGACUGGGGGUUCGACUCCCGUACGGUACG [C11G A42U C49G G58C A69U] was not above 0.5; that for GUUCCGUUGGGGUAAUGGUAACGCGUCUCCCUCCUAAGGAGAAGACUGCGGGUUCGAGUCCCGUGCGGAACG [C11G A65G] was 0.696; that for GUUCCGUUGGGGUAAUGGUAACGCGUCUCCCUCCUAAGGAGAAGACUGCGGGUUCGAGUCCCGUUCGGAACG [C11G A65U] was 0.656.

With GUUCCGUUGGGGUAAUGGUAACGCGUCUCCCUCCUAAGGAGAAGACUGCGGGUUCGAGUCCCGUCCGGAACG [C11G A65C], the yeast fitness came to 0.594. Under GUUCCGUUGGGGUAAUGGUAACGCGUCUCCCUCCUAAGGAGACGAGUGCGGGUUCGAGUCCCGUACGGAACG [C11G A43C C46G] stands 0.514; under GUUCCGUUGGGGUAAUGGUAACGCGUCUCCCUCCUAAGGAGAAGACUGCGGGUUCGAGUCCCGUACGGCUCG [C11G A69C A70U], 0.684.

As for GUUCCGUUGGGGUAAUGGUAACGCGUCUCCCUCCUAAGGAGAAGGCUGUGGGUUAGAGUCCCGUACGGAACG [C11G A45G C49U C55A], the yeast fitness was not above 0.5. For GUUCCGUUGGGGUAAUGGUAACGCGUCUCCCUCCUAAGGAGAAGACUGCGGGUUCGCGUUCCGUACGGAACG [C11G A57C C60U], the yeast fitness was not above 0.5. For the variant GUUCCGUUGGGGUAAUGGUAACGCGUCUCCCUCCUAAGGAGAAGUCUGCGGGUUCGAGUCGCGUACGGAACG [C11G A45U C61G], the yeast fitness was not above 0.5. Turning to GUUCCGUUGGGGUAAUGGUAAGGCGUGUCCCUCCUAAGGAGAAGACUGUGGGUUCGAGUCCUGUACGGAACG [C11G C22G C27G C49U C62U], the yeast fitness is not above 0.5. Under GUUCCGUUGGGGUAAUGGUAACGCGUCUCCCUCCUAAGGAGAAGUCUGCAGGUUCGAGUCCCAAACGGAACG [C11G A45U G50A G63A U64A] stands 0.668; under GUUCCGUUGGGGUAAUGGUAACGCGUCUCCCUCCUAAGGAGAAGACUGCGGGUUCGAGUCCCGUUCGGUACG [C11G A65U A69U], 0.625; under GUUCCGUUGGGGUAAUGGUAAGGUGUCUCCCUCCUAAGGAGAAGACUGCCGGUUCGAGUCCCGUACGGAACG [C11G C22G C24U G50C], not above 0.5. The value for GUUCCGUUGGGGUAAUGGUAAAGCGUGUCCUUCCUAAGGAGAAGACUGCGGGUUCGAGACCCGUACGGAACG [C11G C22A C27G C31U U59A] was 0.569. For GUUCCGUUGGGGUAAUGGUAACGCGUCUCCCUCCUAAGGAGAAGACUGCGGGUUCGCGUCCCGUACGGAACG [C11G A57C], the yeast fitness turned out to be 0.571.

As for GUUCCGUUGGGGUAAUGGUAAAGCGUCUCCAUCCUAAGGGGAAGACUGCGGGUUCGAGUCCCGUACGGAACG [C11G C22A C31A A40G], the yeast fitness is not above 0.5. On to GUUCCGUUGGGGUAAUGGUAACGCGUCUCCCUCCUAAGGAGAAGACUGCGGGUUCGAGUCCCGUACGGGACG [C11G A69G], for which the yeast fitness was determined as 0.652. Turning to GUUCCGUUGGGGUAAUGGUAACGCGUCUCCCUCCUAAGGAGAAGACUGCGGGUUCGAGUCCCGUACGGUACG [C11G A69U], the yeast fitness was determined as 0.608.

Regarding GUUCCGUUGGGGUAAUGGUAACGCGUCUCCCUCCUAAGGAGAAGACUGCGGGUUCGAGUCCCGUACGGCACG [C11G A69C], the yeast fitness worked out at 0.683.

As for GUUCCGUUGGGGUAAUGGUAACGCGUCUCCCUCCUAAGGAGAAGGCUGCGGGUUCGAGUCCCGUACGGAACG [C11G A45G], the yeast fitness worked out at 0.636. With GUUCCGUUGGGGUAAUGGUAAAGCGUCUCCUUCCUAAGGAGGAGACUGCGGGUUCGAGUCCCGUACGGAACG [C11G C22A C31U A42G], the yeast fitness was 0.659. The value for GUUCCGUUGGGGUAAUGGUAAGGCGUCUCCCUCCUAAGGAGAAGACUGCGGGUUCGAGUCCUGUACGGAACG [C11G C22G C62U] was not above 0.5. The value for GUUCCGUUGGGGUAAUGGUAACGCGUCUCCCUCCUAAGGAGUCGACUGCGGGUUAGAGUCCCGUAUGGAACG [C11G A42U A43C C55A C66U] was not above 0.5; that for GUUCCGUUGGGGUAAUGGUAACGCGUCUCCCUCCUAAGGAGAUGACUGCGGGUUCGAGUCCCGUACGGAACG [C11G A43U] was 0.726; that for GUUCCGUUGGGGUAAUGGUAACGCGUCUCCCUCCUAAGGAGAGGACUGCGGGUUCGAGUCCCGUACGGAACG [C11G A43G] was 0.641. Under GUUCCGUUGGGGUAAUGGUAAUGCGUCUCCCUCCUAAGGGGAAGACUGCGGGUUGGAGUCGCGUACGGAACG [C11G C22U A40G C55G C61G] stands not above 0.5; under GUUCCGUUGGGGUAAUGGUAACGCGUCUCCCUCCUAAGGAGAUGACAGCGGGUUCGAGUCCCGUUCCGAACG [C11G A43U U47A A65U G67C], not above 0.5. In the case of GUUCCGUUGGGGUAAUGGUAACGCGUCUCCCUCCUAAGGAGAAGCCCGCGGGUUCGAGUCUCGUACGGGACG [C11G A45C U47C C61U A69G], the yeast fitness was not above 0.5. Under GUUCCGUUGGGGUAAUGGUAACGCGUCUCCCUCCUAAGGAGAAGGCUGCGGGUUCGAGUCCCGUACAGAACG [C11G A45G G67A] stands 0.539; under GUUCCGUUGGGGUAAUGGUAAGGCGUCUCCCUCCUAGGGAGAAGACUGCGGGUUCGAGUACCGUACGGAGCG [C11G C22G A37G C60A A70G], not above 0.5. The value for GUUCCGUUGGGGUAAUGGUAAAGCGUCUCCUUCCUAAGGAGGAGACUGCGGGUUCGAGUCCCGUAUGGAACG [C11G C22A C31U A42G C66U] was not above 0.5.

Turning to GUUCCGUUGGGGUAAUGGUAACGCGUCUCCCUCCUAAGGAGAAGACUGCGGGUUCGAGUCCCGUACGGAGCG [C11G A70G], the yeast fitness worked out at 0.581. The value for GUUCCGUUGGGGUAAUGGUAACGCGUCUCCCUCCUAAGGAGAAGACUGCGGGUUCGAGUCCCGUACGGAUCG [C11G A70U] was 0.655; that for GUUCCGUUGGGGUAAUGGUAAGGCGUCUCCCUCCUAAGGAGAAGACUGCGGGUUCGAGUCCCGUACGGAACG [C11G C22G] was 0.675. Turning to GUUCCGUUGGGGUAAUGGUAAUGCGUCUCCCUCCUAAGGAGAAGACUGCGGGUUCGAGUCCCGUACGGAACG [C11G C22U], the yeast fitness stood at 0.653. The value for GUUCCGUUGGGGUAAUGGUAAAGCGUCUCCCUCCUAAGGAGAAGACUGCGGGUUCGAGUCCCGUACGGAACG [C11G C22A] was 0.608.
